Assays:
[1] = biological target: T1, Neutrophil elastase (Homo sapiens) (UniProt P08246); details: 1 uM
T1 sequence (whole entry): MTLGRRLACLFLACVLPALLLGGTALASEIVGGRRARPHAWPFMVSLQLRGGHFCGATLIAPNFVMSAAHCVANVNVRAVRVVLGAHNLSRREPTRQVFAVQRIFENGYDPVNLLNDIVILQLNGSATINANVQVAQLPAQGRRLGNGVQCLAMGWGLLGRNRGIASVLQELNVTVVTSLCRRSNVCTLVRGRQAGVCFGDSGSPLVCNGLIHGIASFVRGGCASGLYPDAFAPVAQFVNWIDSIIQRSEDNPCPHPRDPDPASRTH

Cathepsin G = biological target: T2, Cathepsin G (Homo sapiens, UniProt P08311); test: Inhibition of cathepsin G at pH 7.5 in HEPES buffer containing 200 mM NaCl with substrate Suc-Ala-Ala-Pro-Phe-pNA.
T2 sequence (P08311 whole entry): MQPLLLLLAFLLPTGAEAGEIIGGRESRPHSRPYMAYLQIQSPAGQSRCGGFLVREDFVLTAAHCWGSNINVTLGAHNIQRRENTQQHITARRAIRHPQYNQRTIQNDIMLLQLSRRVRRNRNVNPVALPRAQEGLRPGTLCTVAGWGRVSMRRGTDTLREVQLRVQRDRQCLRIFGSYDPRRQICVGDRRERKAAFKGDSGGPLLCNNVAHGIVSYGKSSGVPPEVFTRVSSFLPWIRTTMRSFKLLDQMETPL
In short: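 Wells pre-equilibrated at 37 °C >10 min before enzyme start. A405 followed 15 min. Eight concentrations over a 200-fold span. Ki from competitive fit of vi/vc versus [I].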

[2] = biological target: T1, Neutrophil elastase (Homo sapiens); details: 0.2 uM
Neutrophil elastase [3] = biological target: T3, Neutrophil elastase (Homo sapiens, UniProt P08246); test: Binding Affinity to inhibit HLE
T3 sequence (P08246 whole entry): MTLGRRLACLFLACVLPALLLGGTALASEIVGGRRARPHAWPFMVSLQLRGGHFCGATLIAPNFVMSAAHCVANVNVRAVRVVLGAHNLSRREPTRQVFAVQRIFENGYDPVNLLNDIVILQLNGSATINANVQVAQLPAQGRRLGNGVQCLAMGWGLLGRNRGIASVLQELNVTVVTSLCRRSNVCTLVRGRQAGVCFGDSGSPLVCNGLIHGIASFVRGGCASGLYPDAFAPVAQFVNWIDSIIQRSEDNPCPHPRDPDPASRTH
In short: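 Purified human leukocyte elastase (3 nM final) with 10 µM […] (below Km 200 µM) in 50 mM HEPES, 200 mM NaCl, pH 7.5, 0.3% DMSO. Inhibitor and substrate pre-equilibrated at 37 °C for >10 min, then enzyme added. A405 read for 15 min. Eight inhibitor levels spanning a 200-fold range. Ki from fit of vi/vc to the competitive-inhibition equation.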

[4] = biological target: T1, Neutrophil elastase (Homo sapiens); details: 0.5 uM
Neutrophil elastase [5] = biological target: T3, Neutrophil elastase; test: Inhibitory activity against human leukocyte elastase
Prothrombin = Prothrombin (Homo sapiens, UniProt P00734); test: Inhibition of thrombin at pH 7.5 in HEPES buffer containing 200 mM NaCl with substrate Bz-Phe-Val-Arg-pNA.
In short: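 Reaction started with enzyme after >10 min equilibration. A405 rise recorded 15 min. Eight compound levels over a 200-fold range. Ki from competitive-model fit of vi/vc.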

[6] = substrate: O=C(O)COc1cc(Cc2cc(OCc3ccccc3)c(Cc3cc(OCc4ccccc4)c(Cc4cc(OCc5ccccc5)c(Cc5cc(OCc6ccccc6)c(Cc6cc(O)ccc6OCC(=O)O)cc5OCC(=O)O)cc4OCC(=O)O)cc3OCC(=O)O)cc2OCC(=O)O)c(OCc2ccccc2)cc1CO; details: 1 uM
[7] = substrate: O=C(O)COc1cc(Cc2cc(OCc3ccccc3)c(Cc3cc(OCc4ccccc4)c(Cc4cc(OCc5ccccc5)c(Cc5cc(OCc6ccccc6)c(Cc6cc(O)ccc6OCC(=O)O)cc5OCC(=O)O)cc4OCC(=O)O)cc3OCC(=O)O)cc2OCC(=O)O)c(OCc2ccccc2)cc1CO; details: 0.5 uM
[8] = substrate: O=C(O)COc1cc(Cc2cc(OCc3ccccc3)c(Cc3cc(OCc4ccccc4)c(Cc4cc(OCc5ccccc5)c(Cc5cc(OCc6ccccc6)c(Cc6cc(O)ccc6OCC(=O)O)cc5OCC(=O)O)cc4OCC(=O)O)cc3OCC(=O)O)cc2OCC(=O)O)c(OCc2ccccc2)cc1CO; details: 0.2 uM

Work on `O=C(O)COc1cc(Cc2cc(OCc3ccccc3)c(Cc3cc(OCc4ccccc4)c(Cc4cc(OCc5ccccc5)c(Cc5cc(OCc6ccccc6)c(Cc6cc(O)ccc6OCC(=O)O)cc5OCC(=O)O)cc4OCC(=O)O)cc3OCC(=O)O)cc2OCC(=O)O)c(OCc2ccccc2)cc1CO` yielded a Vm [1] of 0.2 µM, a Ki (Cathepsin G) greater than 15000 nM and a Vm [2] of 0.2 µM. For the same molecule, the Ki (Neutrophil elastase [3]) was 190 nM, the Vm [4] was 0.2 µM and the Ki (Neutrophil elastase [5]) was 120 nM. For the same molecule, the Ki (Prothrombin) was greater than 15000 nM.

Molecule `O=C(O)COc1cc(Cc2cc(OCc3ccccc3)c(Cc3cc(OCc4ccccc4)c(Cc4cc(OCc5ccccc5)c(Cc5cc(O)ccc5OCC(=O)O)cc4OCC(=O)O)cc3OCC(=O)O)cc2OCC(=O)O)c(OCc2ccccc2)cc1CO` has a Ki (Cathepsin G) greater than 15000 nM, a Ki (Neutrophil elastase [5]) of 130 nM and a Ki (Prothrombin) of 750 nM.

`CC(C)(C)c1cc2c(OCC(=O)O)c(c1)Cc1cc(C(C)(C)C)cc(c1OCC(=O)O)Cc1cc(C(C)(C)C)cc(c1OCC(=O)O)Cc1cc(C(C)(C)C)cc(c1OCC(=O)O)Cc1cc(C(C)(C)C)cc(c1OCC(=O)O)Cc1cc(C(C)(C)C)cc(c1OCC(=O)O)Cc1cc(C(C)(C)C)cc(c1OCC(=O)O)Cc1cc(C(C)(C)C)cc(c1OCC(=O)O)C2` showed a Ki (Neutrophil elastase [5]) of 1300 nM.

Molecule `COc1ccc(OCC(=O)O)c(Cc2cc(OCCCCCc3ccccc3)c(Cc3cc(OCC(=O)O)c(Cc4cc(OCCCCCc5ccccc5)c(Cc5cc(OCC(=O)O)c(Cc6cc(OCCCCCc7ccccc7)c(C)cc6OC)cc5OC)cc4OC)cc3OC)cc2OC)c1` has a Ki (Cathepsin G) greater than 15000 nM, a Ki (Neutrophil elastase [5]) of 17 nM and a Ki (Prothrombin) of 1400 nM.

Work on `O=C(O)COc1cc(Cc2cc(OCc3ccccc3)c(Cc3cc(OCc4ccccc4)c(Cc4cc(O)ccc4OCC(=O)O)cc3OCC(=O)O)cc2OCC(=O)O)c(OCc2ccccc2)cc1CO` yielded a Ki (Cathepsin G) greater than 15000 nM, a Ki (Neutrophil elastase [5]) of 8300 nM and a Ki (Prothrombin) greater than 15000 nM.

Work on `COc1cc(CO)c(OCc2ccccc2)cc1Cc1cc(OC)c(Cc2cc(OC)c(Cc3cc(OC)c(Cc4cc(OC)c(Cc5cc(O)ccc5OCC(=O)O)cc4OCc4ccccc4)cc3OCC(=O)O)cc2OCc2ccccc2)cc1OCC(=O)O` yielded a Ki (Cathepsin G) of 1500 nM, a Ki (Neutrophil elastase [5]) of 200 nM and a Ki (Prothrombin) greater than 15000 nM.

`COc1ccc(OCC(=O)O)c(Cc2cc(O)c(Cc3cc(OCC(=O)O)c(Cc4cc(O)c(Cc5cc(OCC(=O)O)c(Cc6cc(O)c(C)cc6OC)cc5OC)cc4OC)cc3OC)cc2OC)c1` gave a Ki (Cathepsin G) greater than 15000 nM, a Ki (Neutrophil elastase [5]) of 1300 nM and a Ki (Prothrombin) greater than 15000 nM.

In the case of `COCCOCOc1cc(Cc2cc(OC)c(Cc3cc(OC)c(Cc4cc(OC)c(Cc5cc(OC)c(Cc6cc(OC)ccc6OCC(=O)O)cc5OCOCCOC)cc4OCC(=O)O)cc3OCOCCOC)cc2OCC(=O)O)c(OC)cc1C`, the Ki (Cathepsin G) is reported as greater than 15000 nM, the Ki (Neutrophil elastase [5]) is reported as 1000 nM and the Ki (Prothrombin) is reported as 240 nM.

Work on `COc1ccc(OCC(=O)O)c(Cc2cc(OCCCc3ccccc3)c(Cc3cc(OCC(=O)O)c(Cc4cc(OCCCc5ccccc5)c(Cc5cc(OCC(=O)O)c(Cc6cc(OCCCc7ccccc7)c(C)cc6OC)cc5OC)cc4OC)cc3OC)cc2OC)c1` yielded a Ki (Cathepsin G) greater than 15000 nM, a Ki (Neutrophil elastase [5]) of 100 nM and a Ki (Prothrombin) of 1700 nM.

With `COc1ccc(OCC(=O)O)c(Cc2cc(OCC3CCCCC3)c(Cc3cc(OCC(=O)O)c(Cc4cc(OCC5CCCCC5)c(Cc5cc(OCC(=O)O)c(Cc6cc(OCC7CCCCC7)c(C)cc6OC)cc5OC)cc4OC)cc3OC)cc2OC)c1` the Ki (Cathepsin G) was greater than 15000 nM, the Ki (Neutrophil elastase [5]) was 20 nM and the Ki (Prothrombin) was greater than 15000 nM.

B1: Neutrophil elastase (Homo sapiens), P08246 (protein)
chain: MTLGRRLACLFLACVLPALLLGGTALASEIVGGRRARPHAWPFMVSLQLRGGHFCGATLIAPNFVMSAAHCVANVNVRAVRVVLGAHNLSRREPTRQVFAVQRIFENGYDPVNLLNDIVILQLNGSATINANVQVAQLPAQGRRLGNGVQCLAMGWGLLGRNRGIASVLQELNVTVVTSLCRRSNVCTLVRGRQAGVCFGDSGSPLVCNGLIHGIASFVRGGCASGLYPDAFAPVAQFVNWIDSIIQRSEDNPCPHPRDPDPASRTH
With B1 the Km [6] was 2.3 µM, the Km [7] was 1.1 µM and the Km [8] was 0.77 µM.
